Laboratory results as given in ChEMBL document CHEMBL4118021, “Studies of TAK1-centered polypharmacology with novel covalent TAK1 inhibitors” (Bioorg Med Chem, 2017).

What was measured:
Type in all cases: cell-based
[1] = molecular target: Aurora kinase B (Homo sapiens) (UniProt Q96GD4); assay: Inhibition of AurB in human SKCO1 cells at 1 uM after 4 hrs using biotin labeled SHFIVALKVLFK probe by mass-spectrometric analysis relative to control
[2] = molecular target: Bone morphogenetic protein receptor type-1A (Homo sapiens) (UniProt P36894); assay: Inhibition of BMPR1A in human SKCO1 cells at 1 uM after 4 hrs using biotin labeled SKNILIK probe by mass-spectrometric analysis relative to control
[3] = molecular target: T1, Serine/threonine-protein kinase Chk1 (Homo sapiens) (UniProt O14757); assay: Inhibition of CHK1 in human SKCO1 cells at 1 uM after 4 hrs using biotin labeled DIKPENLLLDER probe by mass-spectrometric analysis relative to control
T1 sequence (whole entry): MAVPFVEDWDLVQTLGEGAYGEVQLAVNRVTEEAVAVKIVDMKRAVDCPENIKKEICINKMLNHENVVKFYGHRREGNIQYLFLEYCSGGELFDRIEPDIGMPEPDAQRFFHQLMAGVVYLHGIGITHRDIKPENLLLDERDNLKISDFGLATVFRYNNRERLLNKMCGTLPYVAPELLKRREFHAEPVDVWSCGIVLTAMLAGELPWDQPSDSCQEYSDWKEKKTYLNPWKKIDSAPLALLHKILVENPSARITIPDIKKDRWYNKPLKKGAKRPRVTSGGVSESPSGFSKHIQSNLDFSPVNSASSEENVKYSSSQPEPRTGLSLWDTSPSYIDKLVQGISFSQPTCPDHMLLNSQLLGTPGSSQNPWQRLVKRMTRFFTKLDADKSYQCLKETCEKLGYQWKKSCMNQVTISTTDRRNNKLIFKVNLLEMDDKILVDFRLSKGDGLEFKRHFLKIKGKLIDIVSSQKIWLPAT

[4] = molecular target: Tyrosine-protein kinase Yes (Homo sapiens) (UniProt P07947); assay: Inhibition of YES in human SKCO1 cells at 1 uM after 4 hrs using biotin labeled QGAKFPIKWTAPEAALYGR probe by mass-spectrometric analysis relative to control
[5] = molecular target: Interleukin-1 receptor-associated kinase 1 (Homo sapiens) (UniProt P51617); assay: Inhibition of IRAK1 in human SKCO1 cells at 1 uM after 4 hrs using biotin labeled AIQFLHQDSPSLIHGDIKSSNVLLDER probe by mass-spectrometric analysis relative to control
[6] = molecular target: Serine/threonine-protein kinase 10 (Homo sapiens) (UniProt O94804); assay: Inhibition of LOK in human SKCO1 cells at 1 uM after 4 hrs using biotin labeled DLKAGNVLMTLEGDIR probe by mass-spectrometric analysis relative to control
[7] = molecular target: T2, Mixed lineage kinase domain-like protein (Homo sapiens) (UniProt Q8NB16); assay: Inhibition of MLKL in human SKCO1 cells at 1 uM after 4 hrs using biotin labeled APVAIKVFK probe by mass-spectrometric analysis relative to control
T2 sequence (whole entry): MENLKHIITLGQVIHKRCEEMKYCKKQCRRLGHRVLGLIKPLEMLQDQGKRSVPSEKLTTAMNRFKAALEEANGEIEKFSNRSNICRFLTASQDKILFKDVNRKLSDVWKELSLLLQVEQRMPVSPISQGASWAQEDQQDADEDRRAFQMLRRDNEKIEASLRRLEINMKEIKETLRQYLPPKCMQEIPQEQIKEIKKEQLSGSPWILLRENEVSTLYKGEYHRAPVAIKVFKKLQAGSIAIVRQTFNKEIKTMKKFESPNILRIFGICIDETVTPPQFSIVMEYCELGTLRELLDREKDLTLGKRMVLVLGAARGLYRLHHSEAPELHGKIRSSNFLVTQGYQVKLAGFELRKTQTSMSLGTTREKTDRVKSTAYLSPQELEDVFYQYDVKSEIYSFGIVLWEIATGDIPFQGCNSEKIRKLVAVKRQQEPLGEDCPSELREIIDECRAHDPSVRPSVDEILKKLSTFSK

[8] = molecular target: Ribosomal protein S6 kinase (Homo sapiens) (UniProt P51812+Q9UBS0+O75676+Q15349+O75582+P23443+Q9UK32+Q15418); assay: Inhibition of p70S6K in human SKCO1 cells at 1 uM after 4 hrs using biotin labeled DLKPENIMLNHQGHVK probe by mass-spectrometric analysis relative to control
How it was run: (§1)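 Live SK-CO-1 cells exposed to compound at 1 μM or DMSO for 4 h (KiNativ). Lysates then labeled with lysine-reactive ATP/ADP-biotin probe, and probe-labeled kinase peptides quantified by mass spectrometry. Percent inhibition of probe-dependent recovery calculated relative to DMSO-treated cells.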

[9] = molecular target: Cyclin-dependent kinase 16 (Homo sapiens) (UniProt Q00536); assay: Inhibition of PCTAIRE1 in human SKCO1 cells at 1 uM after 4 hrs using biotin labeled DLKPQNLLINER probe by mass-spectrometric analysis relative to control; how it was run: as §1
[10] = molecular target: Cyclin-dependent kinase 18 (Homo sapiens) (UniProt Q07002); assay: Inhibition of PCTAIRE3 in human SKCO1 cells at 1 uM after 4 hrs using biotin labeled SKLTENLVALKEIR probe by mass-spectrometric analysis relative to control; how it was run: as §1
[11] = molecular target: T3, Protein kinase C zeta type (Homo sapiens) (UniProt Q05513); assay: Inhibition of PKCz in human SKCO1 cells at 1 uM after 4 hrs using biotin labeled DLKLDNVLLDADGHIK probe by mass-spectrometric analysis relative to control; how it was run: as §1
T3 sequence (whole entry): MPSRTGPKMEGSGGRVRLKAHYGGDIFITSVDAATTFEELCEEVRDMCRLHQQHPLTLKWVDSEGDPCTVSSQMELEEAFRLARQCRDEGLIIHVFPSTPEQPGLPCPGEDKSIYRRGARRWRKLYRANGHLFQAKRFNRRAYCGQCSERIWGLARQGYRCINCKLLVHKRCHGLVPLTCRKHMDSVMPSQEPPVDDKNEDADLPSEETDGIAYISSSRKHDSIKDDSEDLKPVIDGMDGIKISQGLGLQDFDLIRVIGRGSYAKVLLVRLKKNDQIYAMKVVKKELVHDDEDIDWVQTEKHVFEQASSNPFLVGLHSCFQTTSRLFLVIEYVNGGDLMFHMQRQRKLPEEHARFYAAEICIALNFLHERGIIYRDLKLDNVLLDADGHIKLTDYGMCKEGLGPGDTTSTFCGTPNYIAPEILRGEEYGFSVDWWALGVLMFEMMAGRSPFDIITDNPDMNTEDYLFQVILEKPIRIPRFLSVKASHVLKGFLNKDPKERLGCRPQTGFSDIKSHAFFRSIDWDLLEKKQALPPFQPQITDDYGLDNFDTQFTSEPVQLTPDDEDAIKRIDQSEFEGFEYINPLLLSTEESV

[12] = molecular target: RAF proto-oncogene serine/threonine-protein kinase (Homo sapiens) (UniProt P04049); assay: Inhibition of RAF1 in human SKCO1 cells at 1 uM after 4 hrs using biotin labeled DMKSNNIFLHEGLTVK probe by mass-spectrometric analysis relative to control; how it was run: as §1
Chain of RAF proto-oncogene serine/threonine-protein kinase (Homo sapiens) (P04049 whole entry): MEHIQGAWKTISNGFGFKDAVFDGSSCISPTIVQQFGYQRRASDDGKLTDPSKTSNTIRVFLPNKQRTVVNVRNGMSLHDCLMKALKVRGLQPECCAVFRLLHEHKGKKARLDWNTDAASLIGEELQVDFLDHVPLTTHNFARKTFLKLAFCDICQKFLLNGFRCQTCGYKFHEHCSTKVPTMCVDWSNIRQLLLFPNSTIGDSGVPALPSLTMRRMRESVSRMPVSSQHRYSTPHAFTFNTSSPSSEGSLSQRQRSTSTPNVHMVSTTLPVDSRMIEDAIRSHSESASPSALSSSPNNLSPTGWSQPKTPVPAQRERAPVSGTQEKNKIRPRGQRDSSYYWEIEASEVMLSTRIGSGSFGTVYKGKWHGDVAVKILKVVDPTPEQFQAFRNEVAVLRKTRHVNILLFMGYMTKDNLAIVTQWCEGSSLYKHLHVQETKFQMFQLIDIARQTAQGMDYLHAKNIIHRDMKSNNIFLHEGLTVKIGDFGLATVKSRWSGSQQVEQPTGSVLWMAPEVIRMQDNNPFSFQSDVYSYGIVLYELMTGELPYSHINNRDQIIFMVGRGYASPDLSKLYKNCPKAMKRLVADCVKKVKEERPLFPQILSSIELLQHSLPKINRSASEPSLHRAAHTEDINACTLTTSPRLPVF

Chain of Aurora kinase B (Homo sapiens) (Q96GD4 whole entry): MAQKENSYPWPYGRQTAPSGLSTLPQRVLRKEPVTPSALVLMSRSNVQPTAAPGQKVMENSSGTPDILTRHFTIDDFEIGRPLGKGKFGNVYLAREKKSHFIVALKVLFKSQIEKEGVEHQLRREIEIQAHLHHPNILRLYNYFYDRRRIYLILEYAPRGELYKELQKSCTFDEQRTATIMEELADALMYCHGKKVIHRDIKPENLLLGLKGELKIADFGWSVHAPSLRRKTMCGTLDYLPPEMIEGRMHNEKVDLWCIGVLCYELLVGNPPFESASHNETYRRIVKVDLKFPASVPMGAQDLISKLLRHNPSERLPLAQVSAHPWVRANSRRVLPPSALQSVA
Chain of Cyclin-dependent kinase 18 (Homo sapiens) (Q07002 whole entry): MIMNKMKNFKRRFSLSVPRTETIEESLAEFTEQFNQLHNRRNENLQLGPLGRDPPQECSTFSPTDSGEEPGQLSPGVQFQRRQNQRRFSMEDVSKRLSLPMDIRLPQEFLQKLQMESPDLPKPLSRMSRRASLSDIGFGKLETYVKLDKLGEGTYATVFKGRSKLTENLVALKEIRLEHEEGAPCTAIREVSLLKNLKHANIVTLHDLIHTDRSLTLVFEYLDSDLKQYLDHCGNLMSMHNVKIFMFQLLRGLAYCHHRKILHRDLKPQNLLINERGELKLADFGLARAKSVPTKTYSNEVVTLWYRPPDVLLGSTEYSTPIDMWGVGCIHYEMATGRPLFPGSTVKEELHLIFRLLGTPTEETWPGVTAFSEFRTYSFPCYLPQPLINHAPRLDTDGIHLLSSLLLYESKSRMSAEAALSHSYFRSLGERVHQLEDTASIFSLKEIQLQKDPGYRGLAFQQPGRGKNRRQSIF
Chain of Bone morphogenetic protein receptor type-1A (Homo sapiens) (P36894 whole entry): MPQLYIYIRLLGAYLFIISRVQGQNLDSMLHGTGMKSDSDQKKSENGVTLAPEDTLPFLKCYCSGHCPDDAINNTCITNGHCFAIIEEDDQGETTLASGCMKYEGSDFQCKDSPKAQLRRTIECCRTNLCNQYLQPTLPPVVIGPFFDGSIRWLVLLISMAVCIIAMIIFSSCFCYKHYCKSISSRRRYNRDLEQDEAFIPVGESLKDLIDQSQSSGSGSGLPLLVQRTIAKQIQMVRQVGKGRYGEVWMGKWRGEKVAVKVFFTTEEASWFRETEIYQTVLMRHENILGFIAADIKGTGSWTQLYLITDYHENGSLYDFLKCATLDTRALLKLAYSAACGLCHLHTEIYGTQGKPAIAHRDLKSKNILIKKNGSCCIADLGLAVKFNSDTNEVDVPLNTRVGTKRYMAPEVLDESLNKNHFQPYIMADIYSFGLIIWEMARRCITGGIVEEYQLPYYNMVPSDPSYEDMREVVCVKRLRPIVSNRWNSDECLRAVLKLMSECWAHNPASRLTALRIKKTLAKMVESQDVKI
Chain of Serine/threonine-protein kinase 10 (Homo sapiens) (O94804 whole entry, looked up, the tested form may be a part): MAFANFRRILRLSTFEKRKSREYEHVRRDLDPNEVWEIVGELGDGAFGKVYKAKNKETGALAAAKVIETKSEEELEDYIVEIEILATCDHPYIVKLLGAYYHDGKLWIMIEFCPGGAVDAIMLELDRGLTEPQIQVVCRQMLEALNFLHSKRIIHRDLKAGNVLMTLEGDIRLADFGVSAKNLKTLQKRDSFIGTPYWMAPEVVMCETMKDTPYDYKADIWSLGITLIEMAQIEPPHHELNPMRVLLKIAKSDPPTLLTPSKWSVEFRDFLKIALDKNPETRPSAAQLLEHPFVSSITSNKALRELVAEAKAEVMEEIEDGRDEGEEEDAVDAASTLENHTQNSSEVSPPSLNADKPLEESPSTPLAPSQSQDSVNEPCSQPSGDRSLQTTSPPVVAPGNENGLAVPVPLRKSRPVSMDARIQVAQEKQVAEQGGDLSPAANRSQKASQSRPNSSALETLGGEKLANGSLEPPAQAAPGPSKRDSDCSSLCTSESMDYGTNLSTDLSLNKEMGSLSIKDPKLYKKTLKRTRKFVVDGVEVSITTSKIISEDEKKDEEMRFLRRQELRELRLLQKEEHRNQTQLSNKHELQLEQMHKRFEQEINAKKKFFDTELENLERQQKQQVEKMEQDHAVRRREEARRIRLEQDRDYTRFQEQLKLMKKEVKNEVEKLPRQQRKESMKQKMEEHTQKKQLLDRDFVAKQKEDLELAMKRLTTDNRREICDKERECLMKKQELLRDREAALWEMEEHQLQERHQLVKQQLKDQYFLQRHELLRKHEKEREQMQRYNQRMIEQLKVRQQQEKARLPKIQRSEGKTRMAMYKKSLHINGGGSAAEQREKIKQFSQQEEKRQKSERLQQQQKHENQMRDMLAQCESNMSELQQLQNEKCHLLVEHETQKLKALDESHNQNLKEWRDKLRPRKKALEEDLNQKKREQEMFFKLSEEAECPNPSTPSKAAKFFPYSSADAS
Chain of Cyclin-dependent kinase 16 (Homo sapiens) (Q00536 whole entry): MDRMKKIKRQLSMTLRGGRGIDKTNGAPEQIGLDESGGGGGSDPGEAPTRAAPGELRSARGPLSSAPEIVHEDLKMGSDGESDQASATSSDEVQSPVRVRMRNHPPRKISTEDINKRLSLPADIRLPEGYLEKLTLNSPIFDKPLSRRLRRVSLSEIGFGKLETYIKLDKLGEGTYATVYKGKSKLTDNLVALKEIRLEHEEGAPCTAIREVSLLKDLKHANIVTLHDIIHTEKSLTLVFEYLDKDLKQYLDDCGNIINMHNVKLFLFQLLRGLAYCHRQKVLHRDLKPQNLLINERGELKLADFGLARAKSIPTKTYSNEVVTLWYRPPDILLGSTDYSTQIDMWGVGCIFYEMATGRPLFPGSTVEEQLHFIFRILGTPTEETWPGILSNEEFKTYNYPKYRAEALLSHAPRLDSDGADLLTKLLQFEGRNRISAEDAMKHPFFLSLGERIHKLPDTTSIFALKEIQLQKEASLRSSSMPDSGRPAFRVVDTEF
Chain of Interleukin-1 receptor-associated kinase 1 (Homo sapiens) (P51617 whole entry, looked up): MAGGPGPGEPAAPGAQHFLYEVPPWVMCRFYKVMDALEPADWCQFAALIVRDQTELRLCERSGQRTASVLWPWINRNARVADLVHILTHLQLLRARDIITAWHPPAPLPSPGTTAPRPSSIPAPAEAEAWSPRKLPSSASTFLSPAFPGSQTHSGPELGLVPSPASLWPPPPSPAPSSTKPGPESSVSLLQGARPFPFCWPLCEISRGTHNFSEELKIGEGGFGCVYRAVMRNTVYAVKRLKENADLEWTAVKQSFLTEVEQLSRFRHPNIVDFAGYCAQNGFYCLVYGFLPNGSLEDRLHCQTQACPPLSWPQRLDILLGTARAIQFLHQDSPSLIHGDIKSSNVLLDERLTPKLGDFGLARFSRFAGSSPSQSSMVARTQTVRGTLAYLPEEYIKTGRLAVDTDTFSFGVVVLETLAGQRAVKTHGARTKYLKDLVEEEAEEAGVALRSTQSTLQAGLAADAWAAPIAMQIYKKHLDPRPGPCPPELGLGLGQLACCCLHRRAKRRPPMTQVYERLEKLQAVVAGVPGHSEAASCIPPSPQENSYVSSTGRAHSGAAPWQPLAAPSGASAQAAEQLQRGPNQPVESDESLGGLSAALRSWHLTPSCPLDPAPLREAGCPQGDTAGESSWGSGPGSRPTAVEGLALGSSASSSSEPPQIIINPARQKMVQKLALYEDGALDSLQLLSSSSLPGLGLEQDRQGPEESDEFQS
Chain of Tyrosine-protein kinase Yes (Homo sapiens) (P07947 2-543 limits assumed): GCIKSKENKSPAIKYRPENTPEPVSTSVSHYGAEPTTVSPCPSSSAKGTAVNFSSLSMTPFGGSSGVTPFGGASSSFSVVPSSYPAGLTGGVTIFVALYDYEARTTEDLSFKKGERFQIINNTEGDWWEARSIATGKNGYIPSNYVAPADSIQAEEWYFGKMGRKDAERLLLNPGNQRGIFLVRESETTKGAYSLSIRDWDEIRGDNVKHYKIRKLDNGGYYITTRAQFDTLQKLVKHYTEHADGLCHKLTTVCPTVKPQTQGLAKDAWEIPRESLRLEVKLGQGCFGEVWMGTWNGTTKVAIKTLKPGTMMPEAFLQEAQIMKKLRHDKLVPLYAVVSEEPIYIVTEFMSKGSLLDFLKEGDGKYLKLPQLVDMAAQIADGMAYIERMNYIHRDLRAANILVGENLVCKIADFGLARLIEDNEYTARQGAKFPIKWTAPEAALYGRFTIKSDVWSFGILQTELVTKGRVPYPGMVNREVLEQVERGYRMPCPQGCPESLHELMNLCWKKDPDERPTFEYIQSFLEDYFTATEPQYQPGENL

COc1cc(O)c2c(c1)/C=C/C[C@H](O)[C@H](O)C(=O)/C=C\C[C@H](C)OC2=O
inhibition [1]: 58.1% | inhibition [2]: 73.1% | inhibition [3]: 40.2% | inhibition [4]: 8.5% | inhibition [5]: -6% | inhibition [6]: 21.4% | inhibition [7]: 56.6% | inhibition [8]: 45.5% | inhibition [9]: -6.3% | inhibition [10]: 21.2% | inhibition [11]: 42.1% | inhibition [12]: 66.4%

C=CC(=O)Nc1ccccc1Oc1nc(Nc2cnn(CCOC)c2)ncc1Cl
inhibition [1]: 65.4% | inhibition [2]: 19.9% | inhibition [3]: 48.8% | inhibition [4]: -0.9% | inhibition [5]: -4.5% | inhibition [6]: 11.6% | inhibition [7]: 53.7% | inhibition [8]: 14.3% | inhibition [9]: -5.9% | inhibition [10]: 21.9% | inhibition [11]: 30% | inhibition [12]: 6.3%

C=CC(=O)Nc1ccccc1Nc1nc(Nc2ccc(N3CCN(C)CC3)cc2)ncc1Cl
inhibition [1]: 94.4% | inhibition [2]: 28% | inhibition [3]: 53.8% | inhibition [4]: 50.5% | inhibition [5]: 38.2% | inhibition [6]: 40.4% | inhibition [7]: 52.3% | inhibition [8]: 16.3% | inhibition [9]: -3.2% | inhibition [10]: 3.7% | inhibition [11]: 14.5% | inhibition [12]: 65.6%
